In ChEMBL document CHEMBL2150991, “Synthesis of novel N-branched acyclic nucleoside phosphonates as potent and selective inhibitors of human, Plasmodium falciparum and Plasmodium vivax 6-oxopurine phosphoribosyltransferases” (J Med Chem, 2012):
≈ marks a conversion by molar mass, not a printed value.

Legend:
[1] = Cytotoxicity against human HEL cells; type: cell-based
[2] = Cytotoxicity african green monkey Vero cells; type: cell-based; conditions: chlorocebus sabaeus
[3] = Cytotoxicity against cat CRFK cells; type: cell-based, Felis catus
L1210 = test: Cytostatic activity against mouse L1210 cells; type: ADME, cell-based
CCRF-CEM = test: Cytostatic activity against human CCRF-CEM cells; type: ADME, cell-based
HL-60 = test: Cytostatic activity against human HL60 cells; type: ADME, cell-based
[4] = Cytostatic activity against human HeLaS3 cells; type: ADME, cell-based; conditions: hela s3
[5] = Inhibition of Plasmodium falciparum recombinant HGPRT expressed in Escherichia coli using Prib-PP as substrate by spectrophotometric assay in presence of guanine
Procedure, shortened: (§1)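 Continuous spectrophotometric assay at 25 °C in 0.1 M Tris-HCl, 10 mM MgCl₂, pH 7.4. PRib-PP is the variable substrate. Guanine is held fixed at a saturating 60 μM. Values are apparent Ki, since only one concentration of the second substrate was used. Each was calculated from Km(app) = Km(1 + [I]/Ki(app)).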

[6] = Inhibition of Plasmodium vivax HGPRT using Prib-PP as substrate by spectrophotometric assay in presence of guanine; procedure, shortened: as §1
[7] = molecular target: T1, Hypoxanthine-guanine phosphoribosyltransferase (Homo sapiens, UniProt P00492); test: Inhibition of human HGPRT using Prib-PP as substrate by spectrophotometric assay in presence of guanine; procedure, shortened: as §1
T1 sequence (P00492 whole entry): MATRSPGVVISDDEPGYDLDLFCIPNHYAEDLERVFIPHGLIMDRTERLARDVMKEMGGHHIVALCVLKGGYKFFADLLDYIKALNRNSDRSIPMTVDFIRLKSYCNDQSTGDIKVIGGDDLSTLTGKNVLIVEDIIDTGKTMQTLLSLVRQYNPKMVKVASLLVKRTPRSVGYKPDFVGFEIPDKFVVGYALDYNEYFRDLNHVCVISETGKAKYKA

| Ki [7] | Structure (SMILES) | CC50 [1] | CC50 [2] | CC50 [3] | Activity (L1210) | Activity (CCRF-CEM) | Activity (HL-60) | Activity [4] | Ki [5] | Ki [6] |
| --- | --- | --- | --- | --- | --- | --- | --- | --- | --- | --- |
|  | N#CCN(CCn1cnc2c(=O)[nH]c(N)nc21)CCP(=O)(O)O | 53 µg/mL (≈ 155 µM) | > 100 µg/mL | > 100 µg/mL | Non-toxic | Non-toxic | Non-toxic | Non-toxic |  |  |
| 35000 nM | N#CCN(CCn1cnc2c(=O)[nH]cnc21)CCP(=O)(O)O | > 100 µg/mL | > 100 µg/mL | > 100 µg/mL | Non-toxic | Non-toxic | Non-toxic | Non-toxic | ≥ 250000 nM | 47000 nM |
| 70 nM | Nc1nc2c(ncn2CCN(CCO)CCP(=O)(O)O)c(=O)[nH]1 | > 100 µg/mL |  |  | Non-toxic | Non-toxic | Non-toxic | Non-toxic | 200 nM | 1400 nM |
| 5500 nM | O=c1[nH]cnc2c1ncn2CCN(CCO)CCP(=O)(O)O | > 100 µg/mL | > 100 µg/mL | > 100 µg/mL | Non-toxic | Non-toxic | Non-toxic | Non-toxic | 2600 nM | 21000 nM |
| > 200000 nM | COC(=O)CCN(CCn1cnc2c(=O)[nH]cnc21)CCP(=O)(O)O | > 100 µg/mL | > 100 µg/mL | > 100 µg/mL | Non-toxic | Non-toxic | Non-toxic | Non-toxic | 100 nM | 21000 nM |
| 150 nM | Nc1nc2c(ncn2CCN(CCC(=O)O)CCP(=O)(O)O)c(=O)[nH]1 | > 100 µg/mL | > 100 µg/mL | > 100 µg/mL | Non-toxic | Non-toxic | Non-toxic | Non-toxic | 200 nM | 50 nM |
| 29000 nM | N#CCCCN(CCn1cnc2c(=O)[nH]cnc21)CCP(=O)(O)O | > 100 µg/mL | > 100 µg/mL | > 100 µg/mL | Non-toxic | Non-toxic | Non-toxic | Non-toxic | 6000 nM | > 230000 nM |
| 22000 nM | COC(=O)CCCN(CCn1cnc2c(=O)[nH]cnc21)CCP(=O)(O)O | > 100 µg/mL | > 100 µg/mL | > 100 µg/mL | Non-toxic | Non-toxic | Non-toxic | Non-toxic | ≥ 220000 nM | > 250000 nM |
|  | Nc1nc2c(ncn2CCNCCP(=O)(O)O)c(=O)[nH]1 | > 100 µg/mL |  |  | Non-toxic | Non-toxic | Non-toxic | Non-toxic | 16000 nM | 11000 nM |
|  | O=c1[nH]cnc2c1ncn2CCNCCP(=O)(O)O | > 100 µg/mL |  |  | Non-toxic | Non-toxic | Non-toxic | Non-toxic | ≥ 200000 nM | ≥ 250000 nM |
| > 240000 nM | O=C(O)CCN(CCn1cnc2c(=O)[nH]cnc21)CCP(=O)(O)O | > 100 µg/mL | > 100 µg/mL | > 100 µg/mL | Non-toxic | Non-toxic | Non-toxic | Non-toxic | 400 nM | 41000 nM |
| 2600 nM | CCOC(=O)CN(CCn1cnc2c(=O)[nH]cnc21)CCP(=O)(O)O | > 100 µg/mL | > 100 µg/mL | > 100 µg/mL | Non-toxic | Non-toxic | Non-toxic | Non-toxic | 1900 nM | 11000 nM |
| 100 nM | Nc1nc2c(ncn2CCN(CCCC(=O)O)CCP(=O)(O)O)c(=O)[nH]1 | > 100 µg/mL | > 100 µg/mL | > 100 µg/mL | Non-toxic | Non-toxic | Non-toxic | Non-toxic |  | 25000 nM |
| 5400 nM | O=C(O)CCCN(CCn1cnc2c(=O)[nH]cnc21)CCP(=O)(O)O | > 100 µg/mL | > 100 µg/mL | > 100 µg/mL | Non-toxic | Non-toxic | Non-toxic | Non-toxic | ≥ 210000 nM | 1600 nM |
| 32000 nM | O=C(O)CN(CCn1cnc2c(=O)[nH]cnc21)CCP(=O)(O)O | > 100 µg/mL | > 100 µg/mL | > 100 µg/mL | Non-toxic | Non-toxic | Non-toxic | Non-toxic |  | 178000 nM |
| 1400 nM | Nc1nc2c(ncn2CCN(CCP(=O)(O)O)CC(=O)O)c(=O)[nH]1 | > 100 µg/mL | > 100 µg/mL | > 100 µg/mL | Non-toxic | Non-toxic | Non-toxic | Non-toxic | 700 nM | 28000 nM |
| 2400 nM | N#CCCN(CCn1cnc2c(=O)[nH]cnc21)CCP(=O)(O)O | > 100 µg/mL | > 100 µg/mL | > 100 µg/mL | Non-toxic | Non-toxic | Non-toxic | Non-toxic | 200 nM | 700 nM |

| Structure (SMILES) | Ki [7] | CC50 [1] | CC50 [2] | CC50 [3] | Activity (L1210) | Activity (CCRF-CEM) | Activity (HL-60) | Activity [4] | Ki [5] | Ki [6] |
| --- | --- | --- | --- | --- | --- | --- | --- | --- | --- | --- |
| N#CCCN(CCn1cnc2c(=O)[nH]c(N)nc21)CCP(=O)(O)O | 70 nM | > 100 µg/mL | > 100 µg/mL | > 100 µg/mL | Non-toxic | Non-toxic | Non-toxic | Non-toxic | 200 nM | 300 nM |
| N#CCCCN(CCn1cnc2c(=O)[nH]c(N)nc21)CCP(=O)(O)O | 600 nM | > 100 µg/mL | > 100 µg/mL | > 100 µg/mL | Non-toxic | Non-toxic | Non-toxic | Non-toxic | 4000 nM | 8000 nM |
| O=c1[nH]cnc2c1ncn2CCN(CCP(=O)(O)O)CCP(=O)(O)O | 3000 nM | > 100 µg/mL | > 100 µg/mL | > 100 µg/mL | Non-toxic | Non-toxic | Non-toxic | Non-toxic |  | 13000 nM |
| Nc1nc2c(ncn2CCN(CCP(=O)(O)O)CCP(=O)(O)O)c(=O)[nH]1 | 200 nM | > 100 µg/mL | > 100 µg/mL | > 100 µg/mL | Non-toxic | Non-toxic | Non-toxic | Non-toxic | 300 nM | 900 nM |
| COC(=O)CCN(CCn1cnc2c(=O)[nH]c(N)nc21)CCP(=O)(O)O | 500 nM | > 100 µg/mL | > 100 µg/mL | > 100 µg/mL | Non-toxic | Non-toxic | Non-toxic | Non-toxic | 100 nM | 4000 nM |
| CCOC(=O)CN(CCn1cnc2c(=O)[nH]c(N)nc21)CCP(=O)(O)O | 100 nM | > 100 µg/mL | > 100 µg/mL | > 100 µg/mL | Non-toxic | Non-toxic | Non-toxic | Non-toxic | 1700 nM | 1500 nM |
| COC(=O)CCCN(CCn1cnc2c(=O)[nH]c(N)nc21)CCP(=O)(O)O | 100 nM | > 100 µg/mL | > 100 µg/mL | > 100 µg/mL | Non-toxic | Non-toxic | Non-toxic | Non-toxic | 1300 nM | > 200000 nM |
